≈ marks a conversion by molar mass, not a printed value.
What was measured:
[1] = tested on: Escherichia coli; assay: Antibacterial activity determined against Escherichia coli; format: functional
In short: (§1)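 Broth microdilution: an overnight-culture bacterial suspension was added to compound in 2.5% DMSO in water, giving a final inoculum of about 10^2–10^3 CFU/well. Plates were incubated 20–24 h at 37 °C, and growth relative to a no-compound control was read as A595. MIC was given as a range: complete inhibition at the upper concentration, viable cells at the lower.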

[2] = tested on: Staphylococcus aureus; assay: Antibacterial activity determined against Staphylococcus aureus; format: functional; in short: as §1
[3] = Inhibition of bacterial transcription/translation
[4] = tested on: Candida albicans; assay: Antifungal activity determined against Candida albicans 10231; format: functional
In short: as §1, with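 “Candida albicans:” for “Broth microdilution:”, “yeast” for “bacterial”, “40–48” for “20–24”, “25” for “37”, “versus” for “relative to”, “higher” for “upper”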

[5] = tested on: Enterococcus faecium; assay: Antibacterial activity determined against Enterococcus faecium ATCC 6569; format: functional; in short: as §1
[6] = tested on: Enterococcus faecium; assay: Antibacterial activity determined against Enterococcus faecium ATCC 882; format: functional; in short: as §1
[7] = tested on: Escherichia coli; assay: Antibacterial activity determined against gram-negativeE. coli 25922; format: functional; in short: as §1
[8] = tested on: Enterococcus faecalis; assay: Antibacterial activity determined against Enterococcus faecalis ATCC 11823; format: functional; in short: as §1
[9] = tested on: Enterococcus faecalis; assay: Antibacterial activity determined against Enterococcus faecalis ATCC 23241; format: functional; in short: as §1
[10] = tested on: Enterococcus faecalis; assay: Antibacterial activity determined against Enterococcus faecalis ATCC 4200; format: functional; in short: as §1
[11] = tested on: Enterococcus faecalis; assay: Antibacterial activity determined against Enterococcus faecalis ATCC 49757; format: functional; in short: as §1
[12] = tested on: Enterococcus hirae; assay: Antibacterial activity determined against gram-positive Enterococcus hirae 29212; format: functional; in short: as §1
[13] = tested on: Klebsiella pneumoniae; assay: Antibacterial activity determined against gram-negativeK. pneumoniae 13383; format: functional; in short: as §1
[14] = tested on: Proteus vulgaris; assay: Antibacterial activity determined against gram-negativeP. vulgaris 8427; format: functional; in short: as §1
[15] = tested on: Pseudomonas aeruginosa; assay: Antibacterial activity determined against gram-negativeP. aeruginosa 25416; format: functional; in short: as §1
[16] = tested on: Staphylococcus aureus; assay: Antibacterial activity determined against gram-positive Staphylococcus aureus 13709; format: functional; in short: as §1
[17] = tested on: Streptococcus pyogenes; assay: Antibacterial activity determined against gram-positive Streptococcus pyogenes 49399; format: functional; in short: as §1
[18] = tested on: Streptococcus pneumoniae; assay: Antibacterial activity determined against gram-positive Streptococcus pneumoniae 6303; format: functional; in short: as §1
[19] = tested on: Enterococcus faecalis; assay: Antibacterial activity determined against Enterococcus faecalis ATCC 828; format: functional; in short: as §1
[20] = tested on: Candida albicans; assay: Antibacterial activity determined against Candida albicans 10231; format: functional
In short: as §1, with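 “Candida albicans:” for “Broth microdilution:”, “yeast” for “bacterial”, “40–48” for “20–24”, “25” for “37”, “versus” for “relative to”, “higher” for “upper”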

SMILES	MIC [1]	MIC [2]	IC50 [3]	MIC [4]	MIC [5]	MIC [6]	MIC [7]	MIC [8]	MIC [9]	MIC [10]	MIC [11]	MIC [12]	MIC [13]	MIC [14]	MIC [15]	MIC [16]	MIC [17]	MIC [18]	MIC [19]	MIC [20]
O=C(O)c1cn(C2CC2)c2cc(N3CCNCC3)c(F)cc2c1=O [CIPROFLOXACIN]	0.75 µM (≈ 0.249 µg/mL)	0.75 µM (≈ 0.249 µg/mL)	> 100 µM																	
O=C1c2ccccc2C(=O)N1Cc1ccc(Cn2c(C3CCNCC3)nc3cc(Cl)c(Cl)cc32)cc1	6 µM (≈ 3.12 µg/mL)	6 µM (≈ 3.12 µg/mL)	> 100 µM	50 µM (≈ 26 µg/mL)	3 µM (≈ 1.56 µg/mL)	6 µM (≈ 3.12 µg/mL)	6 µM (≈ 3.12 µg/mL)	3 µM (≈ 1.56 µg/mL)	6 µM (≈ 3.12 µg/mL)	6 µM (≈ 3.12 µg/mL)	6 µM (≈ 3.12 µg/mL)	3 µM (≈ 1.56 µg/mL)	25 µM (≈ 13 µg/mL)	25 µM (≈ 13 µg/mL)	12 µM (≈ 6.23 µg/mL)	6 µM (≈ 3.12 µg/mL)	12 µM (≈ 6.23 µg/mL)	6 µM (≈ 3.12 µg/mL)	6 µM (≈ 3.12 µg/mL)	
CCn1c(C2CCNCC2)nc2cc(Cl)c(Cl)cc21	> 100 µM	> 100 µM	> 100 µM																	
Fc1ccc(Cn2c(C3CCNCC3)nc3cc(Cl)c(Cl)cc32)cc1	> 100 µM	> 100 µM	> 100 µM																	
Clc1cc2nc(C3CCNCC3)n(Cc3ccc(CNC4CCNCC4)cc3)c2cc1Cl	12 µM (≈ 5.67 µg/mL)	6 µM (≈ 2.83 µg/mL)	> 100 µM		12 µM (≈ 5.67 µg/mL)	12 µM (≈ 5.67 µg/mL)	12 µM (≈ 5.67 µg/mL)	12 µM (≈ 5.67 µg/mL)	12 µM (≈ 5.67 µg/mL)	12 µM (≈ 5.67 µg/mL)	12 µM (≈ 5.67 µg/mL)	3 µM (≈ 1.42 µg/mL)	12 µM (≈ 5.67 µg/mL)	25 µM (≈ 11.8 µg/mL)	12 µM (≈ 5.67 µg/mL)	6 µM (≈ 2.83 µg/mL)	6 µM (≈ 2.83 µg/mL)	12 µM (≈ 5.67 µg/mL)	12 µM (≈ 5.67 µg/mL)	50 µM (≈ 23.6 µg/mL)
NC[C@@H]1O[C@H](O[C@H]2[C@@H](O)[C@H](O[C@@H]3[C@@H](O)[C@H](N)C[C@H](N)[C@H]3O[C@H]3O[C@H](CO)[C@@H](O)[C@H](O)[C@H]3N)O[C@@H]2CO)[C@H](N)[C@@H](O)[C@@H]1O [PAROMOMYCIN]	3 µM (≈ 1.85 µg/mL)	1 µM (≈ 0.616 µg/mL)	0.56 µM																	
NCCNCc1ccc(Cn2c(C3CCNCC3)nc3cc(Cl)c(Cl)cc32)cc1	12 µM (≈ 5.19 µg/mL)	6 µM (≈ 2.59 µg/mL)	12 µM	> 100 µM	6 µM (≈ 2.59 µg/mL)	12 µM (≈ 5.19 µg/mL)	12 µM (≈ 5.19 µg/mL)	6 µM (≈ 2.59 µg/mL)	12 µM (≈ 5.19 µg/mL)	12 µM (≈ 5.19 µg/mL)	12 µM (≈ 5.19 µg/mL)	3 µM (≈ 1.3 µg/mL)	12 µM (≈ 5.19 µg/mL)	25 µM (≈ 10.8 µg/mL)	12 µM (≈ 5.19 µg/mL)	6 µM (≈ 2.59 µg/mL)	6 µM (≈ 2.59 µg/mL)	12 µM (≈ 5.19 µg/mL)	12 µM (≈ 5.19 µg/mL)	

Further lines, results first:

MIC [1]	MIC [2]	IC50 [3]	MIC [4]	MIC [5]	MIC [6]	MIC [7]	MIC [8]	MIC [9]	MIC [10]	MIC [11]	MIC [12]	MIC [13]	MIC [14]	MIC [15]	MIC [16]	MIC [17]	MIC [18]	MIC [19]	MIC [20]	SMILES
50 µM (≈ 18.1 µg/mL)	50 µM (≈ 18.1 µg/mL)	> 100 µM																		Clc1cc2nc(C3CCNCC3)n(Cc3cccnc3)c2cc1Cl
50 µM (≈ 23.6 µg/mL)	6 µM (≈ 2.83 µg/mL)	60 µM	50 µM (≈ 23.6 µg/mL)	6 µM (≈ 2.83 µg/mL)	12 µM (≈ 5.67 µg/mL)	50 µM (≈ 23.6 µg/mL)	12 µM (≈ 5.67 µg/mL)	12 µM (≈ 5.67 µg/mL)	12 µM (≈ 5.67 µg/mL)	12 µM (≈ 5.67 µg/mL)	3 µM (≈ 1.42 µg/mL)	25 µM (≈ 11.8 µg/mL)	25 µM (≈ 11.8 µg/mL)	12 µM (≈ 5.67 µg/mL)	6 µM (≈ 2.83 µg/mL)	6 µM (≈ 2.83 µg/mL)	25 µM (≈ 11.8 µg/mL)	12 µM (≈ 5.67 µg/mL)		NC1CCN(Cc2ccc(Cn3c(C4CCNCC4)nc4cc(Cl)c(Cl)cc43)cc2)CC1
> 100 µM	> 100 µM	> 100 µM																		Clc1cc2nc(C3CCNCC3)n(Cc3ccc(CBr)cc3)c2cc1Cl
> 100 µM	50 µM (≈ 20.3 µg/mL)	> 100 µM																		O=[N+]([O-])c1ccc(Cn2c(C3CCNCC3)nc3cc(Cl)c(Cl)cc32)cc1
6 µM (≈ 2.84 µg/mL)	3 µM (≈ 1.42 µg/mL)	> 100 µM	25 µM (≈ 11.8 µg/mL)	3 µM (≈ 1.42 µg/mL)	3 µM (≈ 1.42 µg/mL)	6 µM (≈ 2.84 µg/mL)	3 µM (≈ 1.42 µg/mL)	3 µM (≈ 1.42 µg/mL)	3 µM (≈ 1.42 µg/mL)	3 µM (≈ 1.42 µg/mL)	1 µM (≈ 0.473 µg/mL)	6 µM (≈ 2.84 µg/mL)	12 µM (≈ 5.68 µg/mL)	25 µM (≈ 11.8 µg/mL)	3 µM (≈ 1.42 µg/mL)	3 µM (≈ 1.42 µg/mL)	6 µM (≈ 2.84 µg/mL)	3 µM (≈ 1.42 µg/mL)		CCCCCCNCc1ccc(Cn2c(C3CCNCC3)nc3cc(Cl)c(Cl)cc32)cc1
12 µM (≈ 5.86 µg/mL)	6 µM (≈ 2.93 µg/mL)	> 100 µM	> 100 µM			12 µM (≈ 5.86 µg/mL)					1 µM (≈ 0.489 µg/mL)	12 µM (≈ 5.86 µg/mL)	25 µM (≈ 12.2 µg/mL)	25 µM (≈ 12.2 µg/mL)	6 µM (≈ 2.93 µg/mL)	3 µM (≈ 1.47 µg/mL)	12 µM (≈ 5.86 µg/mL)			NCCCCCCNCc1ccc(Cn2c(C3CCNCC3)nc3cc(Cl)c(Cl)cc32)cc1
